{"source": "ChEMBL document CHEMBL2163245", "about": "(J Med Chem, 2012)", "data": [{"target": "T1, Potassium voltage-gated channel subfamily KQT member 2 (Homo sapiens, UniProt O43526)", "T1 sequence (O43526 whole entry)": "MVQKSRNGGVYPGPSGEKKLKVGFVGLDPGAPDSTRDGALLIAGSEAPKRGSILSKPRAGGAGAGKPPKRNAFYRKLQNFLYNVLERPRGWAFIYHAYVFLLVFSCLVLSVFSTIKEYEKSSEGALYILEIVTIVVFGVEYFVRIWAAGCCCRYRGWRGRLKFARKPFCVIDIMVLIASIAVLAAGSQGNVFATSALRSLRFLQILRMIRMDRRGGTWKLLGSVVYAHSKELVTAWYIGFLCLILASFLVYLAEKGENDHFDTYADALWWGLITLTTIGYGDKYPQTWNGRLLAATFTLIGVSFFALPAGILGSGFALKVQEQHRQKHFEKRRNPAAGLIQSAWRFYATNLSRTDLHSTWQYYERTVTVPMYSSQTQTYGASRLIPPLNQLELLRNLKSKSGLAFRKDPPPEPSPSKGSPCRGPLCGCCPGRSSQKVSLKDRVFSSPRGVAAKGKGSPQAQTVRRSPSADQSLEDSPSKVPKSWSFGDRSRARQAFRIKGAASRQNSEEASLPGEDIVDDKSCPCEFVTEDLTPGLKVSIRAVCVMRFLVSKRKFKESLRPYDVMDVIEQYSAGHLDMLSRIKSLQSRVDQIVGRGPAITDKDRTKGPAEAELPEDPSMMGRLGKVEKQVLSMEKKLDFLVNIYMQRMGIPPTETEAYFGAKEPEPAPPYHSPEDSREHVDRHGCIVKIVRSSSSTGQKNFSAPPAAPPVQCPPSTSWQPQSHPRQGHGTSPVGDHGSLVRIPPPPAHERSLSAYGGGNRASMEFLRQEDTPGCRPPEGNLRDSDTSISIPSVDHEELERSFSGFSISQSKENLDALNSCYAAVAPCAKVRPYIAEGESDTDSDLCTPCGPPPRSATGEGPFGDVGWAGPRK", "assay": "Agonist activity at KCNQ2 expressed in CHO cells incubated for 3 mins by automated patch clamp assay", "type": "functional, cell-based", "outline": "(§1)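 Ionworks Quattro population patch clamp on CHO cells stably expressing KCNQ2, 7,000 cells/well in extracellular solution (mM: 137 NaCl, 4 KCl, 1 MgCl2, 1.8 CaCl2, 10 HEPES, 10 glucose, pH 7.4), amphotericin B (50 μg/ml) perforation. Held -90 mV, 2,000 ms step to -10 mV; steady-state current at pulse end before and 3 min after compound; % change versus pre-compound current. Cells >100 pA and seal >30 MΩ only.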", "units": {"EC50": "nM"}, "values": [{"smiles": "O=C(Cc1cccc(Cl)c1)Nc1ccc(N2CCCC2)cc1", "EC50": 8660}, {"smiles": "CN(Cc1ccccc1)c1ccccc1NC(=O)Cc1cccc(Cl)c1", "EC50": "> 30000"}, {"smiles": "O=C(Cc1ccc(Cl)c(Cl)c1)Nc1ccccc1N1CCCC1", "EC50": 1070}, {"smiles": "O=C(Cc1ccccc1Cl)Nc1ccccc1N1CCCC1", "EC50": 950}, {"smiles": "O=C(Nc1ccccc1N1CCCC1)C(F)c1ccccc1", "note": "(configuration not stated)", "EC50": 990}, {"smiles": "CN(C)c1ccccc1NC(=O)Cc1cccc(Cl)c1", "EC50": 27400}, {"smiles": "O=C(Cc1cccc(Cl)c1)Nc1ccccc1N1CCCCC1", "EC50": 7090}, {"smiles": "O=C(Cc1ccc(F)c(F)c1)Nc1ccccc1N1CCCC1", "EC50": 1730}, {"smiles": "O=C(Cc1cccc(Cl)c1)Nc1ccccc1-n1cccc1", "EC50": 12300}, {"smiles": "O=C(Cc1cccc(F)c1)Nc1ccccc1N1CCCC1", "EC50": 490}, {"smiles": "O=C(Cc1ccc(F)cc1)Nc1ccccc1N1CCCC1", "EC50": 700}, {"smiles": "CCN(C)c1ccccc1NC(=O)Cc1cccc(Cl)c1", "EC50": "> 30000"}, {"smiles": "CN(C(=O)Cc1ccccc1)c1ccccc1N1CCCC1", "EC50": "> 30000"}, {"smiles": "COc1ccc(CC(=O)Nc2ccccc2N2CCCC2)cc1", "EC50": 1750}, {"smiles": "CCC(C(=O)Nc1ccccc1-n1c(C)ccc1C)c1ccccc1", "note": "(racemic)", "EC50": "> 30000"}, {"smiles": "O=C(Cc1cccc(Cl)c1)Nc1ccccc1N1CCOCC1", "EC50": "> 30000"}, {"smiles": "O=C(Cc1ccccc1)Nc1ccccc1N1CCCC1", "EC50": 743}, {"smiles": "O=C(Cc1cccc(Cl)c1)Nc1ccccc1N1CCCC1", "EC50": 170}, {"smiles": "COc1cccc(CC(=O)Nc2ccccc2N2CCCC2)c1", "EC50": 2350}, {"smiles": "O=C(Cc1cccc(C(F)(F)F)c1)Nc1ccccc1N1CCCC1", "EC50": 350}, {"smiles": "O=C(Cc1cccc(Cl)c1)Nc1ccccc1N1CCCCCC1", "EC50": "> 30000"}, {"smiles": "Cc1cccc(CC(=O)Nc2ccccc2N2CCCC2)c1", "EC50": 1320}, {"smiles": "O=C(Cc1ccc(Cl)cc1)Nc1ccccc1N1CCCC1", "EC50": 800}, {"smiles": "O=C(Cc1cccc(Cl)c1)Nc1cccc(N2CCCC2)c1", "EC50": 1020}]}, {"target": "T1, Potassium voltage-gated channel subfamily KQT member 2", "assay": "Agonist activity at KCNQ2 expressed in CHO cells at 30 uM incubated for 3 mins by automated patch clamp assay", "type": "functional, cell-based", "outline": "as §1", "units": {"inhibition": "%"}, "values": [{"smiles": "O=C(Cc1ccccc1F)Nc1ccccc1N1CCCC1", "inhibition": 26.6}]}, {"target": "T1, Potassium voltage-gated channel subfamily KQT member 2", "assay": "Antagonist activity at KCNQ2 expressed in CHO cells incubated for 3 mins by automated patch clamp assay", "type": "functional, cell-based", "units": {"IC50": "nM"}, "values": [{"smiles": "CCC(C(=O)Nc1ccccc1N1CCCC1)c1ccc(OC)c(OC)c1", "note": "(racemic)", "IC50": 20200}, {"smiles": "CCC(C(=O)Nc1ccccc1N1CCCC1)c1cccc(C(F)(F)F)c1", "note": "(racemic)", "IC50": 390}, {"smiles": "O=C(Nc1ccccc1N1CCCC1)C1CCOc2ccccc21", "note": "(racemic)", "IC50": "> 30000"}, {"smiles": "CCC(C(=O)Nc1ccccc1N1CCCC1)c1cccc(Cl)c1", "note": "(racemic)", "IC50": 240}, {"smiles": "O=C(Nc1ccccc1N1CCCC1)C1CCc2ccccc21", "note": "(racemic)", "IC50": 330}, {"smiles": "CCC(C(=O)Nc1ccccc1N1CCCC1)c1cccc(C)c1", "note": "(racemic)", "IC50": 330}, {"smiles": "CCC(C(=O)Nc1ccccc1N1CCCC1)c1ccc(F)cc1", "note": "(racemic)", "IC50": 130}, {"smiles": "CCC(C(=O)Nc1ccccc1N1CCCC1)c1ccccc1", "note": "(racemic)", "IC50": 163}, {"smiles": "CCCC(C(=O)Nc1ccccc1N1CCCC1)c1ccccc1", "note": "(racemic)", "IC50": 320}, {"smiles": "CCC(C(=O)Nc1ccccc1N1CCOCC1)c1ccccc1", "note": "(racemic)", "IC50": 12700}, {"smiles": "CCC(C(=O)Nc1ccccc1N1CCCCCC1)c1ccccc1", "note": "(racemic)", "IC50": "> 30000"}, {"smiles": "CCC(C(=O)Nc1ccccc1N(C)CC)c1ccccc1", "note": "(racemic)", "IC50": "> 30000"}, {"smiles": "CCC(C(=O)Nc1ccccc1N1CCCC1)c1ccccc1F", "note": "(racemic)", "IC50": 440}, {"smiles": "CCC(C(=O)Nc1cccc(N2CCCC2)c1)c1ccccc1", "note": "(racemic)", "IC50": "> 30000"}, {"smiles": "CCC(C(=O)Nc1ccccc1-n1ccnc1)c1ccccc1", "note": "(racemic)", "IC50": "> 30000"}, {"smiles": "CCC(C(=O)Nc1ccc(N2CCCC2)cc1)c1ccccc1", "note": "(configuration not stated)", "IC50": 210}, {"smiles": "CC(C(=O)Nc1ccccc1N1CCCC1)c1ccccc1", "note": "(racemic)", "IC50": 260}, {"smiles": "CCC(C(=O)Nc1ccccc1-n1cccc1)c1ccccc1", "note": "(racemic)", "IC50": 5270}, {"smiles": "O=C(Nc1ccccc1N1CCCC1)C(c1ccccc1)C1CC1", "note": "(racemic)", "IC50": 3500}, {"smiles": "CCC(C(=O)Nc1ccccc1Cl)c1ccccc1", "note": "(racemic)", "IC50": 15000}, {"smiles": "CCC(C(=O)Nc1ccccc1N1C(=O)CCC1=O)c1ccccc1", "note": "(racemic)", "IC50": "> 30000"}, {"smiles": "CCC(C(=O)N(C)c1ccccc1N1CCCC1)c1ccccc1", "note": "(racemic)", "IC50": "> 30000"}, {"smiles": "CCC(C(=O)Nc1ccccc1N1CCCC1)c1ccccc1Cl", "note": "(racemic)", "IC50": 3310}, {"smiles": "CCC(C(=O)Nc1ccccc1N1CCCC1)c1ccc(Cl)cc1", "note": "(racemic)", "IC50": 280}, {"smiles": "CC(C)CC(C(=O)Nc1ccccc1N1CCCC1)c1ccccc1", "note": "(racemic)", "IC50": 2220}, {"smiles": "CCC(C(=O)Nc1ccccc1N1CCCC1)c1ccc(OC)cc1", "note": "(racemic)", "IC50": 380}, {"smiles": "CCC(C(=O)Nc1ccccc1N1CCCC1)c1cccc(OC)c1", "note": "(racemic)", "IC50": 120}, {"smiles": "CC(C)(C(=O)Nc1ccccc1N1CCCC1)c1ccccc1", "IC50": "> 30000"}, {"smiles": "CCC(C(=O)Nc1ccccc1N1CCCC1)c1ccc(F)c(F)c1", "note": "(racemic)", "IC50": 170}, {"smiles": "CCC(C(=O)Nc1ccccc1N1CCCC1)c1cccc(F)c1", "note": "(racemic)", "IC50": 360}, {"smiles": "O=C(Nc1ccccc1N1CCCC1)C1(c2ccccc2)CC1", "IC50": "> 30000"}, {"smiles": "CCC(C(=O)Nc1ccccc1N1CCCC1)c1ccc(Cl)c(Cl)c1", "note": "(racemic)", "IC50": 470}]}, {"tested_on": "not listed separately", "assay": "Selectivity ratio of IC50 for KCNQ1 to KCNQ2", "values": [{"smiles": "CCC(C(=O)Nc1ccccc1N1CCCC1)c1cccc(C(F)(F)F)c1", "note": "(racemic)", "Ratio IC50": "> 40"}, {"smiles": "CCC(C(=O)Nc1ccccc1N1CCCC1)c1cccc(Cl)c1", "note": "(racemic)", "Ratio IC50": "> 40"}, {"smiles": "CCC(C(=O)Nc1ccccc1N1CCCC1)c1cccc(C)c1", "note": "(racemic)", "Ratio IC50": "> 40"}, {"smiles": "CCC(C(=O)Nc1ccccc1N1CCCC1)c1ccc(F)cc1", "note": "(racemic)", "Ratio IC50": "> 40"}, {"smiles": "CCC(C(=O)Nc1ccccc1N1CCCC1)c1ccccc1F", "note": "(racemic)", "Ratio IC50": "> 40"}, {"smiles": "C[C@H](C(=O)Nc1ccccc1N1CCCC1)c1ccccc1", "Ratio IC50": "> 40"}, {"smiles": "CCC(C(=O)Nc1ccccc1N1CCCC1)c1ccc(Cl)cc1", "note": "(racemic)", "Ratio IC50": "> 40"}, {"smiles": "CCC(C(=O)Nc1ccccc1N1CCCC1)c1cccc(OC)c1", "note": "(racemic)", "Ratio IC50": "> 40"}, {"smiles": "CC[C@H](C(=O)Nc1ccccc1N1CCCCC1)c1ccccc1", "Ratio IC50": "> 40"}, {"smiles": "CCC(C(=O)Nc1ccccc1N1CCCC1)c1cccc(F)c1", "note": "(racemic)", "Ratio IC50": "> 40"}]}]}
